Published values gathered from unrelated publications.
Lines come from different studies, so protocols differ.
BCHE: Cholinesterase (BCHE, Homo sapiens, UniProt P06276)
MC4R: Melanocortin receptor 4 (MC4R, Homo sapiens, UniProt P32245)
Oprk1: Kappa-type opioid receptor (Oprk1, Mus musculus, UniProt P33534)

SMILES | target | test | system | conditions | quantity | value
[2H]c1c([2H])c([C@]2([2H])CCCN2C(=O)C(C)(C)Oc2ccc3cn[nH]c3c2)c([2H])c([2H])c1C([2H])([2H])[2H] | Peripheral plasma membrane protein CASK (CASK, Homo sapiens, UniProt O14936) | binding, competition with immobilised ligand | – | 1 µM | remaining binding | 89%
COc1cc(/C=C/C(=O)O)ccc1OCc1cn(CC(=O)Nc2ccc(C)cc2)nn1 | BCHE | enzyme activity, inhibitor, Ellman | – | 40 µM | inhibition | 48.5%
CCCC[C@H](NC(C)=O)C(=O)N[C@@H](C)C(=O)N[C@@H](Cc1c[nH]cn1)C(=O)N[C@@H](Cc1ccccc1)C(=O)N[C@@H](CCCNC(=N)N)C(=O)N[C@H](Cc1c[nH]c2ccccc12)C(=O)N[C@@H](CC(=O)O)C(=O)N[C@@H](CCCNC(=N)N)C(=O)N[C@@H](Cc1ccccc1)C(=O)N[C@@H](C(=O)N1CCC[C@@H]1C(N)=O)C(C)C | MC4R | cAMP, agonist | CHO-K1 | – | Emax | 100%
CC(C)CC(=O)OC[C@H]1O[C@@](C#N)(c2ccc3c(N)ncnn23)[C@H](O)[C@@H]1O | MC4R | cell-free assay | – | 20 µM | inhibition | 6%
Cc1c(CC(=O)N[C@@H](CN2CCc3ccccc3C2)C(C)C)cccc1[N+](=O)[O-] | Oprk1 | ligand displacement, radioligand | – | 10 µM | inhibition | 95.1%
COc1cc(/C=C/C(=O)O)ccc1OCc1cn(CC(=O)Nc2ccccc2C)nn1 | BCHE | enzyme activity, inhibitor, Ellman | – | 40 µM | inhibition | 44.6%
CC(C)[C@@H](CN1CCc2ccccc2C1)NC(=O)Cc1c[nH]c2ccccc12 | Oprk1 | ligand displacement, radioligand | – | 10 µM | inhibition | 89.1%
COc1cc(/C=C/C(=O)O)ccc1OCc1cn(CC(=O)Nc2ccc(Cl)cc2)nn1 | BCHE | enzyme activity, inhibitor, Ellman | – | 40 µM | inhibition | 22.2%
CC(C)[C@@H](CN1CCc2ccccc2C1)NC(=O)c1cccc(-c2cccc(O)c2)c1 | Oprk1 | ligand displacement, radioligand | – | 10 µM | inhibition | 94.2%
CN1CCC[C@H]1c1cccnc1 | Muscarinic acetylcholine receptor M5 (CHRM5, Homo sapiens, UniProt P08912) | ligand displacement | – | 50 µM | inhibition | -4.76%
